ChEMBL document CHEMBL3272181, “Design of substrate-site-directed irreversible inhibitors of adenosine 5'-phosphate aminohydrolase. Effect of substrate substituents on affinity for the substrate site” (J Med Chem, 1976)

Tests used:
[1] = Retardation factor, Rf of the compound in 5:2:3 1-butanol-acetic acid-water by paper chromatographic analysis; assay type: physicochemical; details: buffer
[2] = Retardation factor, Rf of the compound in 1:1 2-propanol-0.25 M triethylammonium bicarbonate by paper chromatographic analysis; assay type: physicochemical
Oryctolagus cuniculus [3] = species: Oryctolagus cuniculus; experiment: Activity at rabbit muscle AMP aminohydrolase after 24 hrs by Lineweaver-Burk plot analysis relative to AMP; assay type: tissue-based; details: Muscle tissue
[4] = Linear competitive inhibition of rabbit muscle AMP aminohydrolase using AMP as substrate at 27 to 54 uM by Lineweaver-Burk plot analysis; assay type: tissue-based, Oryctolagus cuniculus, Muscle tissue
In short: (§1)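 Rabbit-muscle AMP aminohydrolase (Grade IV), diluted into 1 M KCl before use. Assayed at 22° in 0.01 M citrate buffer pH 6.5 with 25 mM KCl, following the fall in absorbance at 265 nm (Δε 8400, except 8-bromo-AMP). Initial velocities were linear and proportional to enzyme. At least four substrate and two inhibitor levels were used; parameters came from Lineweaver-Burk plots.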

[5] = Stability of the compound assessed as papaya protease type 3-mediated amide linkage cleavage at pH 7.6 after 24 hrs by paper electrophoretic analysis; assay type: ADME; details: carica papaya, buffer, pH 7.6, 24 h
In short: (§2)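 Compounds were incubated at 37° for 24 h in 0.05 M Tris pH 7.6 (2 ml) with one of: acylase 20 mg; pancreatic protease I 20 mg; fungal II 20 mg; papaya III 10 mg; bacterial IV 200 mg; VI 30 mg; VII 30 or 15 mg; X 5 mg; or hog-intestine peptidase 20 mg. Amide cleavage was checked by paper electrophoresis (pH 7.6, 4 kV, 30 min).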

[6] = Stability of the compound assessed as bacterial protease type 7-mediated amide linkage cleavage at pH 7.6 after 24 hrs by paper electrophoretic analysis; assay type: ADME; details: bacteria, buffer, pH 7.6, 24 h; in short: as §2
[7] = Stability of the compound assessed as acylase (unknown origin)-mediated amide linkage cleavage at pH 7.6 after 24 hrs by paper electrophoretic analysis; assay type: ADME; details: buffer, pH 7.6, 24 h; in short: as §2
[8] = Stability of the compound assessed as hog intestinal peptidase-mediated amide linkage cleavage at pH 7.6 after 24 hrs by paper electrophoretic analysis; assay type: ADME, Sus scrofa; details: pig, isolated protein, pH 7.6, 24 h; in short: as §2
[9] = Stability of the compound assessed as bacterial protease type 8-mediated amide linkage cleavage at pH 7.6 after 24 hrs by paper electrophoretic analysis; assay type: ADME; details: bacteria, buffer, pH 7.6, 24 h
[10] = Stability of the compound assessed as bacterial protease type 10-mediated amide linkage cleavage at pH 7.6 after 24 hrs by paper electrophoretic analysis; assay type: ADME; details: bacteria, buffer, pH 7.6, 24 h; in short: as §2
[11] = Stability of the compound assessed as bacterial protease type 4-mediated amide linkage cleavage at pH 7.6 after 24 hrs by paper electrophoretic analysis; assay type: ADME; details: bacteria, buffer, pH 7.6, 24 h; in short: as §2
[12] = Linear competitive inhibition of rabbit muscle AMP aminohydrolase using AMP as substrate at 21 to 42 uM by Lineweaver-Burk plot analysis; assay type: tissue-based, Oryctolagus cuniculus, Muscle tissue; in short: as §1
[13] = Stability of the compound assessed as bacterial protease type 6-mediated amide linkage cleavage at pH 7.6 after 24 hrs by paper electrophoretic analysis; assay type: ADME; details: bacteria, buffer, pH 7.6, 24 h; in short: as §2
[14] = Stability of the compound assessed as pancreatic protease type 1 (unknown origin)-mediated amide linkage cleavage at pH 7.6 after 24 hrs by paper electrophoretic analysis; assay type: ADME; details: buffer, pH 7.6, 24 h; in short: as §2
[15] = Stability of the compound assessed as fungal protease type 2-mediated amide linkage cleavage at pH 7.6 after 24 hrs by paper electrophoretic analysis; assay type: ADME; details: fungi, buffer, pH 7.6, 24 h; in short: as §2
[16] = Retardation factor, Rf of the compound in 4:1:5 1-butanol-acetic acid-water by paper chromatographic analysis; assay type: physicochemical; details: buffer
[17] = Retardation factor, Rf of the compound in 7:3 1-propanol-water by paper chromatographic analysis; assay type: physicochemical; details: buffer
[18] = Retardation factor, Rf of the compound in 7:3 95% ethanol-1M ammonium acetate at pH 7.5 by paper chromatographic analysis; assay type: physicochemical
[19] = Linear competitive inhibition of rabbit muscle AMP aminohydrolase using AMP as substrate at 64 to 128 uM by Lineweaver-Burk plot analysis; assay type: tissue-based, Oryctolagus cuniculus, Muscle tissue; in short: as §1
[20] = Stability of the compound in Tris buffer at pH 8.5 at 22 degC; assay type: physicochemical
Oryctolagus cuniculus [21] = species: Oryctolagus cuniculus; experiment: Activity at rabbit muscle AMP aminohydrolase by Lineweaver-Burk plot analysis; assay type: tissue-based; details: Muscle tissue; in short: as §1
[22] = Non-linear competitive inhibition of rabbit muscle AMP aminohydrolase using AMP as substrate at 23 uM by Lineweaver-Burk plot analysis; assay type: tissue-based, Oryctolagus cuniculus, Muscle tissue; in short: as §1
Oryctolagus cuniculus [23] = species: Oryctolagus cuniculus; experiment: Activity at rabbit muscle AMP aminohydrolase after 48 hrs by Lineweaver-Burk plot analysis relative to AMP; assay type: tissue-based; details: Muscle tissue
[24] = Non-linear competitive inhibition of rabbit muscle AMP aminohydrolase using AMP as substrate at 46 uM by Lineweaver-Burk plot analysis; assay type: tissue-based, Oryctolagus cuniculus, Muscle tissue; in short: as §1
[25] = Linear competitive inhibition of rabbit muscle AMP aminohydrolase using AMP as substrate at 26 to 52 uM by Lineweaver-Burk plot analysis; assay type: tissue-based, Oryctolagus cuniculus, Muscle tissue; in short: as §1
[26] = Linear competitive inhibition of rabbit muscle AMP aminohydrolase using AMP as substrate at 49 to 148 uM by Lineweaver-Burk plot analysis; assay type: tissue-based, Oryctolagus cuniculus, Muscle tissue; in short: as §1
[27] = Retardation factor, Rf of the compound in 7:1:2 2-propanol-concentrated ammonia-water by paper chromatographic analysis; assay type: physicochemical; details: buffer
[28] = Linear noncompetitive inhibition of rabbit muscle AMP aminohydrolase using AMP as substrate at 19 to 38 uM by Lineweaver-Burk plot analysis; assay type: tissue-based, Oryctolagus cuniculus, Muscle tissue; in short: as §1
[29] = Linear competitive inhibition of rabbit muscle AMP aminohydrolase using AMP as substrate at 11 to 23 uM by Lineweaver-Burk plot analysis; assay type: tissue-based, Oryctolagus cuniculus, Muscle tissue; in short: as §1
[30] = Linear competitive inhibition of rabbit muscle AMP aminohydrolase using AMP as substrate at 14 to 28 uM by Lineweaver-Burk plot analysis; assay type: tissue-based, Oryctolagus cuniculus, Muscle tissue; in short: as §1
[31] = Linear competitive inhibition of rabbit muscle AMP aminohydrolase using AMP as substrate at 11 to 22 uM by Lineweaver-Burk plot analysis; assay type: tissue-based, Oryctolagus cuniculus, Muscle tissue; in short: as §1
[32] = Linear competitive inhibition of rabbit muscle AMP aminohydrolase using AMP as substrate at 49 to 99 uM by Lineweaver-Burk plot analysis; assay type: tissue-based, Oryctolagus cuniculus, Muscle tissue; in short: as §1
[33] = Linear competitive inhibition of rabbit muscle AMP aminohydrolase using AMP as substrate at 12 to 24 uM by Lineweaver-Burk plot analysis; assay type: tissue-based, Oryctolagus cuniculus, Muscle tissue; in short: as §1

In the case of `COC(=O)NCC(C[C@H]1O[C@@H](n2cnc3c(N)ncnc32)[C@H](O)[C@@H]1O)P(=O)(O)O` (stereo partly drawn), the Rf [1] is reported as 0.33, the Rf [2] is reported as 0.75 and the Activity (Oryctolagus cuniculus [3]) is reported as 0%. For the same molecule, the Ki [4] was 19 µM.
With `CCC(=O)NCC(C[C@H]1O[C@@H](n2cnc3c(N)ncnc32)[C@H](O)[C@@H]1O)P(=O)(O)O` (stereo partly drawn) the Stability [5] was “Stable”, the Rf [1] was 0.39 and the Stability [6] was “Stable”. For the same molecule, the Stability [7] was “Stable”, the Stability [8] was “Stable” and the Stability [9] was “Stable”. The Stability [10] was “Stable”, the Rf [2] was 0.83 and the Stability [11] was “Stable”. For the same molecule, the Activity (Oryctolagus cuniculus [3]) was 0%, the Ki [12] was 17 µM and the Stability [13] was “Stable”. For the same molecule, the Stability [14] was “Stable” and the Stability [15] was “Stable”.
`CC(=O)OC(C[C@H]1O[C@@H](n2cnc3c(N)ncnc32)[C@@H]2OC(C)(C)O[C@@H]21)P(=O)(O)O` (stereo partly drawn) gave a Rf [16] of 0.5, a Rf [1] of 0.65 and a Rf [17] of 0.49. For the same molecule, the Rf [18] was 0.39.
`CC(=O)OC(C[C@H]1O[C@@H](n2cnc3c(N)ncnc32)[C@H](O)[C@@H]1O)P(=O)(O)O` (stereo partly drawn) gave a Rf [16] of 0.18, a Rf [1] of 0.31 and a Rf [17] of 0.27. The Ki [19] was 330 µM, the Rf [18] was 0.17 and the Activity (Oryctolagus cuniculus [3]) was 7.8%. For the same molecule, the Stability [20] was 16 h and the Km (Oryctolagus cuniculus [21]) was 120 µM.
`CC(=O)NC[C@@H](OP(=O)(O)O)[C@H]1O[C@@H](n2cnc3c(N)ncnc32)[C@H](O)[C@@H]1O` gave a Ki [22] of 47 µM, an Activity (Oryctolagus cuniculus [23]) of over 0% and a Ki [24] of 30 µM.
With `CC(=O)NCC(C[C@H]1O[C@@H](n2cnc3c(N)ncnc32)[C@H](O)[C@@H]1O)P(=O)(O)O` (stereo partly drawn) the Stability [5] was “Stable”, the Rf [1] was 0.29 and the Stability [6] was “Stable”. The Stability [7] was “Stable”, the Ki [25] was 20 µM and the Stability [8] was “Stable”. For the same molecule, the Stability [9] was “Stable”, the Stability [10] was “Stable” and the Rf [2] was 0.73. For the same molecule, the Stability [11] was “Stable”, the Activity (Oryctolagus cuniculus [3]) was 0.61% and the Stability [13] was “Stable”. The Stability [14] was “Stable”, the Km (Oryctolagus cuniculus [21]) was 80 µM and the Stability [15] was “Stable”.
In the case of `CC1(C)O[C@@H]2[C@H](O1)[C@@H](COP(=O)(O)O)O[C@H]2n1cnc2c(N)ncnc21`, the Rf [16] is reported as 0.4, the Rf [1] is reported as 0.59 and the Ki [26] is reported as 260 µM. It also gave a Rf [18] of 0.3, a Rf [27] of 0.34 and an Activity (Oryctolagus cuniculus [3]) of 0.5%. It also gave a Km (Oryctolagus cuniculus [21]) of 130 µM.
Work on `CCC(=O)NC[C@@H](OP(=O)(O)O)[C@H]1O[C@@H](n2cnc3c(N)ncnc32)[C@H](O)[C@@H]1O` yielded a Ki [28] of 205 µM and an Activity (Oryctolagus cuniculus [23]) of 0%.
For `CC(=O)NC[C@H](OP(=O)(O)O)[C@H]1O[C@@H](n2cnc3c(N)ncnc32)[C@H](O)[C@@H]1O`, the Activity (Oryctolagus cuniculus [3]) was over 0% and the Ki [29] was 18 µM.
With `N#CC(C[C@H]1O[C@@H](n2cnc3c(N)ncnc32)[C@H](O)[C@@H]1O)P(=O)(O)O` (stereo partly drawn) the Rf [1] was 0.27 and the Rf [2] was 0.71.
Molecule `Nc1ncnc2c1ncn2[C@@H]1O[C@H](COP(=O)(O)O)[C@@H](O)[C@H]1O` has an Activity (Oryctolagus cuniculus [3]) of 100%, a Km (Oryctolagus cuniculus [21]) of 600 µM and a Vmax (Oryctolagus cuniculus [21]) of 294 µmol/min.
Work on `CCC(=O)NC[C@H](OP(=O)(O)O)[C@H]1O[C@@H](n2cnc3c(N)ncnc32)[C@H](O)[C@@H]1O` yielded a Ki [30] of 42 µM.
`NCC(C[C@H]1O[C@@H](n2cnc3c(N)ncnc32)[C@H](O)[C@@H]1O)P(=O)(O)O` (stereo partly drawn) showed a Rf [1] of 0.21, a Rf [2] of 0.49 and an Activity (Oryctolagus cuniculus [3]) of 0.65%. It also gave a Km (Oryctolagus cuniculus [21]) of 140 µM.
In the case of `CCOC(=O)NCC(C[C@H]1O[C@@H](n2cnc3c(N)ncnc32)[C@H](O)[C@@H]1O)P(=O)(O)O` (stereo partly drawn), the Rf [1] is reported as 0.41, the Rf [2] is reported as 0.78 and the Activity (Oryctolagus cuniculus [3]) is reported as 0%. The Ki [31] was 16 µM.
`CC(=O)O[C@@H]1[C@H](OC(C)=O)[C@@H](COP(=O)(O)O)O[C@H]1n1cnc2c(N)ncnc21` gave a Rf [16] of 0.34, a Rf [1] of 0.56 and a Rf [17] of 0.41. The Ki [32] was 105 µM, the Activity (Oryctolagus cuniculus [3]) was 0.07% and the Km (Oryctolagus cuniculus [21]) was 670 µM.
`CCCOC(=O)NCC(C[C@H]1O[C@@H](n2cnc3c(N)ncnc32)[C@H](O)[C@@H]1O)P(=O)(O)O` (stereo partly drawn) showed a Rf [1] of 0.55, a Rf [2] of 0.81 and an Activity (Oryctolagus cuniculus [3]) of 0%. The Ki [33] was 14 µM.
